# Laboratory results published in ChEMBL document CHEMBL3992512, “The Discovery and Hit-to-Lead Optimization of Tricyclic Sulfonamides as Potent and Efficacious Potentiators of Glycine Receptors” (J Med Chem, 2017).
# Calls of active or inactive are those of the source.
# How the values were obtained:
# [1] = molecular target: Glycine receptor alpha-3/beta (Homo sapiens) (UniProt O75311+P48167); assay: Positive allosteric modulation of human glycine alpha3beta receptor expressed in HEK293T cells assessed as compound concentration required to induce up to 3-fold leftward shift in glycine-induced increase in chloride ion flux after 4 mins by Schild plot analysis; type: cell-based
# Summary of the method: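 HEK293T cells stably expressing human GlyRα3β, ~12000 cells/well, plated overnight and loaded with membrane potential blue dye. Glycine 1:2 dilution series premixed with compound at varying concentrations in HEPES/NaCl/mannitol buffer, pH 7.4. FLIPR fluorescence read 4 min and processed as AUC over baseline. mEC₃ is the lowest tested concentration giving a ≥3-fold leftward shift of glycine EC₅₀.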
# [2] = Intrinsic clearance in mouse liver microsomes up to 40 mins in presence of NADPH; type: ADME, microsome; conditions: read-out: CLH
# [3] = Ratio of unbound Cmax in mouse brain to EC50 for glycine alpha3 receptor in mouse model of spared nerve injury-induced tactile allodynia at 30 mg/kg, po
# Summary of the method: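 Mice dosed orally; unbound brain Cmax is total brain concentration × brain fraction unbound, sampled at multiple time points. It is divided by EC₅₀ for potentiation of mouse GlyRα3.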
# human BCRP = assay: Efflux ratio of passive apparent permeability in MDCK cells harboring human BCRP; type: ADME, cell-based, Canis lupus familiaris; conditions: dog
# Summary of the method: (§1)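 Bidirectional transport at 5 μM, in triplicate, across MDCK cells carrying control vector, human MDR1 or human ABCG2 (BCRP). Passive Papp is the mean of both directions in vector-control cells. Efflux ratios come from the MDR1 and BCRP lines.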
# [4] = Solubility in fasted state simulated intestinal fluid; type: physicochemical
# [5] = Solubility in phosphate buffered saline; type: physicochemical
# Mus musculus [6] = species: Mus musculus; assay: Ex vivo positive allosteric modulation of glycine receptor in C57BL/6 mouse spinal cord assessed as potentiation of glycine-induced post synaptic current amplitude at 0.5 uM at holding potential of -60 mV after 10 mins in presence of sodium channel inhibitor TTX/AMPA/kainate receptor antagonist CNQX/GABAa receptor antagonist bicuculline/NMDA receptor antagonist APV by electrophysiology method relative to glycine alone
# Summary of the method: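 Adult mouse spinal cord slices; dorsal horn neurons in laminae I–II were identified histologically and confirmed glycinergic by focal glycine (20 μM) with strychnine (10 μM) reversal. Postsynaptic current amplitude was recorded with glycine 20 μM alone, then with glycine plus compound at 0.5 μM, then with strychnine added. The readout is the mean ratio of PSC amplitude (compound + glycine / glycine alone), n = 5.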
# human MDR1 = assay: Efflux ratio of passive apparent permeability in MDCK cells harboring human MDR1; type: ADME, cell-based, Canis lupus familiaris; conditions: dog; summary of the method: as §1
# [7] = Passive apparent permeability in MDCK cells; type: ADME, cell-based, Canis lupus familiaris; conditions: dog; summary of the method: as §1
# [8] = Ratio of unbound Cmax in mouse brain to EC50 for glycine alpha3 receptor in mouse model of spared nerve injury-induced tactile allodynia at 50 mg/kg, po
# [9] = Ratio of unbound Cmax in mouse brain to EC50 for glycine alpha3 receptor in mouse model of spared nerve injury-induced tactile allodynia at 60 mg/kg, po
# Liver [10] = assay: Drug metabolism in mouse liver microsomes assessed as oxidation of pyrrolidine ring up to 40 mins in presence of NADPH; type: ADME, microsome
# Liver [11] = assay: Drug metabolism in mouse liver microsomes assessed as oxidation of benzodioxolane moiety up to 40 mins in presence of NADPH; type: ADME, microsome
# Liver [12] = assay: Drug metabolism in mouse liver microsomes assessed as oxidation of quinolinone core up to 40 mins in presence of NADPH; type: ADME, microsome
# Plasma [13] = assay: Unbound Cmax in mouse plasma at 50 mg/kg, ip; type: ADME, organism-based; conditions: in vivo
# Mus musculus [14] = assay: Antiallodynic activity in mouse model of spared nerve injury-induced tactile allodynia assessed as tactile threshold at 30 mg/kg, po measured 90 mins post dose by Von Frey filament assay; type: functional, organism-based
# [15] = Ratio of unbound Cmax in mouse brain to EC50 for glycine alpha3 receptor in mouse model of spared nerve injury-induced tactile allodynia at 30 mg/kg, ip
# Summary of the method: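 After intraperitoneal dosing, brains were collected at multiple time points. Unbound brain concentration is total brain concentration × brain fraction unbound, divided by mouse GlyRα3 potentiation EC₅₀.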
# Plasma [16] = assay: Unbound Cmax in mouse plasma at 30 mg/kg, ip; type: ADME, organism-based; conditions: in vivo
# [17] = molecular target: T1, Glycine receptor subunit alpha-3 (Homo sapiens, UniProt O75311); assay: Binding affinity to human glycine alpha3 receptor expressed in HEK293T cells by SPR assay; parameters: species or system HEK-293T
# T1 sequence (O75311 whole entry): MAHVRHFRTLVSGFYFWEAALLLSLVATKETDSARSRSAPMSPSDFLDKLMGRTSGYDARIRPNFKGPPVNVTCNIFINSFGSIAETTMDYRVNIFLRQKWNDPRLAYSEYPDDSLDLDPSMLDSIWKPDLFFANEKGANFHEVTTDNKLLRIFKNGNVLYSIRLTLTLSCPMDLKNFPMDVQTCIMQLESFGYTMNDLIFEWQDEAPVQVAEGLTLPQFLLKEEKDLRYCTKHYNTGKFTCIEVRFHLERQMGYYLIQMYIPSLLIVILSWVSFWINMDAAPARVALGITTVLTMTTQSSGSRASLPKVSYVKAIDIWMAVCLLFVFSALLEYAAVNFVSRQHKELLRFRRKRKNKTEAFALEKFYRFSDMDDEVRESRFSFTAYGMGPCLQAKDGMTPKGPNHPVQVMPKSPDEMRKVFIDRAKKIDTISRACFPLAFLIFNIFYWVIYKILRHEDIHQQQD
# [18] = molecular target: T1, Glycine receptor subunit alpha-3; assay: Positive allosteric modulation of human glycine alpha3 receptor expressed in HEK293T cells assessed as potentiation of glycine-induced increase in chloride ion flux after 4 mins by membrane potential blue dye based FLIPR assay; type: cell-based, HEK-293T
# [19] = Drug degradation in neutral buffer at 37 degC after 1 hr
# Summary of the method: (§2)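 Buffer stability was followed as percent decomposition at three conditions: neutral buffer at 37 °C over 1 h, pH 2 acidic buffer at room temperature, and pH 11 basic buffer at room temperature up to 20 h.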
# Plasma [20] = assay: Stability in mouse plasma; type: ADME, cell-free
# [21] = Drug degradation in pH 11 basic buffer at room temperature measured after 20 hrs; summary of the method: as §2
# [22] = Chemical stability in pH 2 acidic buffer at room temperature measured immediately; type: physicochemical; summary of the method: as §2
SMILES,MEC [1],microsomal CLint [2],efflux ratio (human BCRP),efflux ratio (human MDR1),Papp [7],further results
CN1C(=O)[C@@H]2CN(S(=O)(=O)c3ccc4c(c3)OCO4)C[C@@H]2c2cc(F)ccc21 (racemic),0.78 µM,761 µL/min/mg,,,,
C[C@H]1[C@@H]2C(=O)N(C)c3ccncc3[C@@H]2CN1S(=O)(=O)c1ccc2c(c1)OCO2,> 25 µM,,,,,
CN1C(=O)[C@]2(F)CN(S(=O)(=O)c3ccc4c(c3)OCO4)C[C@@H]2c2cnccc21 (racemic),> 25 µM,,,,,
CN1C(=O)[C@@H]2CN(S(=O)(=O)c3ccc4c(c3)OCO4)C[C@@H]2c2cnccc21,0.2 µM,151 µL/min/mg,0.9,0.8,52 ×10⁻⁶ cm/s,Ratio [3]: 0.62; solubility [4]: 296 µM; solubility [5]: 235 µM; fold change (FC) (Mus musculus [6]): 4.9
CN1C(=O)[C@]2(C#N)CN(S(=O)(=O)c3ccc4c(c3)OCO4)C[C@@H]2c2cnccc21 (racemic),> 25 µM,,,,,
CN1C(=O)[C@@H]2CN(S(=O)(=O)c3ccc4c(c3)CCO4)C[C@@H]2c2cnccc21,3.1 µM,225 µL/min/mg,1.2,4.3,50 ×10⁻⁶ cm/s,Ratio [8]: 0.19
CN1C(=O)[C@@H]2CN(S(=O)(=O)c3ccc4c(c3)OCO4)C[C@]2(C)c2cnccc21 (racemic),> 25 µM,,,,,
O=S(=O)(c1ccc2c(c1)OCO2)N1C[C@@H]2c3nccn3-c3ccccc3[C@@H]2C1,6.3 µM,1670 µL/min/mg,,,,
CN1C(=O)[C@@H]2CN(S(=O)(=O)c3ccc4c(c3)OCO4)C[C@@H]2c2cc(O)ccc21,0.39 µM,499 µL/min/mg,3.1,3.2,18 ×10⁻⁶ cm/s,
CN1C(=O)[C@@H]2CN(S(=O)(=O)c3ccc4c(c3)OCO4)C[C@@H]2c2cc(C#N)ccc21 (racemic),12.5 µM,374 µL/min/mg,,,,
C[C@H]1[C@H]2c3cnccc3N(C)C(=O)[C@H]2CN1S(=O)(=O)c1ccc2c(c1)OCO2,> 25 µM,,,,,
CN1C(=O)[C@@H]2CN(S(=O)(=O)c3ccc(F)c(Cl)c3)C[C@@H]2c2cnccc21,3.1 µM,432 µL/min/mg,1.1,1.2,49 ×10⁻⁶ cm/s,
CN1C(=O)[C@@H]2CN(S(=O)(=O)c3ccc4c(c3)OCO4)C[C@@H]2c2ccncc21 (racemic),6.3 µM,225 µL/min/mg,,,,
CN1C(=O)[C@H]2CN(S(=O)(=O)c3ccc4c(c3)OCO4)C[C@H]2c2cnccc21,> 25 µM,213 µL/min/mg,0.9,1,14 ×10⁻⁶ cm/s,Activity (Mus musculus [6]): inactive
CN1C(=O)[C@@H]2CN(S(=O)(=O)c3ccc4scnc4c3)C[C@@H]2c2cnccc21,1.56 µM,79 µL/min/mg,1.4,3.3,48 ×10⁻⁶ cm/s,Ratio [9]: 0.15
C[C@@H]1[C@H]2c3cnccc3N(C)C(=O)[C@H]2CN1S(=O)(=O)c1ccc2c(c1)OCO2,> 25 µM,,,,,
C[C@H]1[C@@H]2c3cnccc3N(C)C(=O)[C@@H]2CN1S(=O)(=O)c1ccc2c(c1)OCO2,> 25 µM,,,,,

SMILES,MEC [1],microsomal CLint [2],efflux ratio (human BCRP),efflux ratio (human MDR1),Papp [7],further results
CN1C(=O)[C@@H]2CN(S(=O)(=O)c3ccc4c(c3)OCO4)C[C@@H]2c2ncccc21,0.78 µM,136 µL/min/mg,1,1.5,45 ×10⁻⁶ cm/s,Ratio [3]: 0.006; solubility [4]: 28 µM; solubility [5]: 7 µM
C[C@@H]1[C@@H]2c3cnccc3N(C)C(=O)[C@@H]2CN1S(=O)(=O)c1ccc2c(c1)OCO2,> 25 µM,,,,,
CN1C(=O)[C@@H]2CN(S(=O)(=O)c3ccc4c(c3)OCO4)C[C@@H]2c2ccccc21,0.78 µM,,,,46 ×10⁻⁶ cm/s,Drug metabolism (Liver [10]): Metabolite_Detected; Drug metabolism (Liver [11]): Metabolite_Detected; Drug metabolism (Liver [12]): Metabolite_Detected; fCmax (Plasma [13]): 0.07 µM
CC(C)C[C@H](CN)CC(=O)O,,,,,,Activity (Mus musculus [14]): Active
CN1C(=O)[C@@H]2CN(S(=O)(=O)c3ccc4c(c3)OCC4)C[C@@H]2c2cnccc21,1.56 µM,177 µL/min/mg,0.7,2.9,28 ×10⁻⁶ cm/s,Ratio [9]: 0.38
CN1C(=O)[C@@H]2CN(S(=O)(=O)c3ccc4nc[nH]c4c3)C[C@@H]2c2cnccc21,3.1 µM,< 14 µL/min/mg,,,,Ratio [15]: 0.047
CN1C(=O)[C@@H]2CN(S(=O)(=O)c3ccc4ncn(C)c4c3)C[C@@H]2c2cnccc21,3.1 µM,,,,,
O=S(=O)(c1ccc2c(c1)OCO2)N1C[C@@H]2c3ccccc3-n3ccnc3[C@@H]2C1,3.1 µM,901 µL/min/mg,1.3,1.7,58 ×10⁻⁶ cm/s,fCmax (Plasma [16]): 0.13 µM
CN1C(=O)[C@@H]2CN(S(=O)(=O)c3ccc4c(c3)OCO4)C[C@@H]2c2cccnc21 (racemic),3.1 µM,760 µL/min/mg,,,,
CN1C(=O)[C@@H]2CN(S(=O)(=O)c3ccc4ccoc4c3)C[C@@H]2c2cnccc21,1.56 µM,115 µL/min/mg,,,,
"CN1C(=O)[C@]2(C)CN(S(=O)(=O)c3ccc4c(c3)OCO4)C[C@@H]2c2ccccc21 (single isomer, unassigned)",> 25 µM,,,,,
CN1C(=O)[C@H]2CN(S(=O)(=O)c3ccc4c(c3)OCO4)C[C@H]2c2ccccc21,6.3 µM,2440 µL/min/mg,,,,
CN1C(=O)[C@@H]2CN(S(=O)(=O)c3ccn4ccnc4c3)C[C@@H]2c2cnccc21,3.1 µM,36 µL/min/mg,8.3,30,16 ×10⁻⁶ cm/s,
C[C@@H]1[C@@H]2C(=O)N(C)c3ccncc3[C@@H]2CN1S(=O)(=O)c1ccc2c(c1)OCO2,3.1 µM,,,,,
C[C@@H]1[C@H]2C(=O)N(C)c3ccncc3[C@H]2CN1S(=O)(=O)c1ccc2c(c1)OCO2,> 25 µM,,,,,Kd [17]: > 20 µM; EC50 [18]: > 25 µM
CN1C(=O)[C@@H]2CN(S(=O)(=O)c3ccc4ocnc4c3)C[C@@H]2c2cnccc21,0.39 µM,73 µL/min/mg,1.1,3.6,25 ×10⁻⁶ cm/s,Drug degradation [19]: 50%; Stability (Plasma [20]): Unstable; Drug degradation [21]: 30%; Stability [22]: Unstable
